Source: ChEMBL document CHEMBL1149716, “Synthesis and antidiabetic activity of 2,5-disubstituted-3-imidazol-2-yl-pyrrolo[2,3-b]pyridines and thieno[2,3-b]pyridines” (2007)
Calls of active or inactive are those of the source. No cut-off for these calls is given here.

Columns and labels:
Mus musculus [1] = assay: Antidiabetic activity in ip dosed overnight fasted C57BL/6J mouse assessed as serum insulin level by ELISA; format: functional, organism-based
Outline: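 Male C57BL/6J mice (8–12 weeks, 25–30 g), randomized into groups of n = 6 by fed glucose and fasted overnight. Single ip dose of 1, 10 or 100 μM/kg/10 mL, suspended in normal saline (saline vehicle control). Retro-orbital blood taken under light ether at 30 min. Serum stored at -70 °C, then assayed by rat/mouse insulin ELISA. Mean ± SEM.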

[2] = Insulinotropic activity in rat RIN5F cells assessed as glucose dependent insulin secretion per ug of total protein at 10 uM; format: functional
Outline: (§1)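 RIN5F cells seeded at 0.2×10^6 per well and grown overnight to 80% confluence. Preincubated 40 min in Krebs-Ringer Hepes buffer (1.1 mM glucose, 0.5% BSA, pH 7.4). Then exposed 30 min at 37 °C to compound with 16.7 mM glucose. Supernatant insulin by rat insulin ELISA, normalized to total protein (pg/μg/h). n = 3, mean ± SD.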

[3] = Insulinotropic activity in rat RIN5F cells assessed as glucose dependent insulin secretion per ug of total protein at 0.1 uM; format: functional; outline: as §1
Mus musculus [4] = assay: Antidiabetic activity in overnight fasted C57BL/6J mouse assessed as reduction in serum glucose level at 1 uM to 100 uM, ip after 120 mins; format: functional, organism-based
Outline: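 Male C57BL/6J mice (8–12 weeks, 25–30 g), n = 6 per group, fasted overnight. Single ip dose of 1, 10 or 100 μM/kg/10 mL in saline (saline vehicle control). Retro-orbital blood under light ether at 0, 30, 60 and 120 min. Serum glucose by GOD/POD method, duplicate samples. Baseline-corrected curves and 0–120 min AUC; mean ± SEM.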

[5] = Insulinotropic activity in rat RIN5F cells assessed as glucose dependent insulin secretion per ug of total protein at 1 uM; format: functional; outline: as §1
[6] = Insulinotropic activity in rat RIN5F cells assessed as insulin secretion per ug of total protein at 1 uM; format: functional
Outline: (§2)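 RIN5F cells seeded at 0.2×10^6 per well, grown overnight to 80% confluence, then preincubated 40 min in Krebs-Ringer Hepes buffer (1.1 mM glucose, 0.5% BSA, pH 7.4). Incubated 30 min at 37 °C with compound in the absence of glucose (0 mM). Secreted insulin by rat insulin ELISA, normalized to total protein (pg/μg/h). n = 3, mean ± SD.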

[7] = Insulinotropic activity in rat RIN5F cells assessed as insulin secretion per ug of total protein at 10 uM; format: functional; outline: as §2
[8] = Insulinotropic activity in rat RIN5F cells assessed as insulin secretion per ug of total protein at 0.1 uM; format: functional; outline: as §2
Mus musculus [9] = assay: Antidiabetic activity in overnight fasted C57BL/6J mouse assessed as reduction in serum glucose level at 1 uM to 100 uM, ip after 30 mins; format: functional, organism-based
Outline: (§3)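 Male C57BL/6J mice (8–12 weeks, 25–30 g, bred in-house) randomized into groups (n = 6) by fed glucose, fasted overnight with water ad libitum. Compounds suspended in normal saline given ip at 1, 10 and 100 μM/kg/10 mL right after 0 min bleed. Retro-orbital blood under light ether at 0, 30, 60, 120 min; serum glucose by GOD/POD method, duplicate samples; mean ± SEM.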

Mus musculus [10] = assay: Antidiabetic activity in overnight fasted C57BL/6J mouse assessed as reduction in serum glucose level at 1 uM to 100 uM, ip after 60 mins; format: functional, organism-based; outline: as §3

Cc1[nH]c2ncc(Cl)cc2c1C1=NCCN1
Activity (Mus musculus [1]): Dose-dependent effect | Activity [2]: 41.7 pg/h | Activity [3]: 19.3 pg/h | Activity (Mus musculus [4]): Active | Activity [5]: 27.7 pg/µg/h

Clc1cnc2[nH]cc(C3=NCCN3)c2c1
Activity [2]: 29.6 pg/h | Activity [3]: 12.4 pg/h | Activity [5]: 15.2 pg/µg/h

Cc1[nH]c2ncccc2c1C1=NCCN1
Activity [2]: 32.4 pg/h | Activity [3]: 14.9 pg/h | Activity [5]: 18 pg/µg/h

CCc1sc2ncccc2c1C1=NCCN1
Activity [2]: 29.1 pg/h | Activity [3]: 13 pg/h | Activity [5]: 15.5 pg/µg/h

c1ccc(-c2[nH]c3ncccc3c2C2=NCCN2)cc1
Activity [2]: 32.5 pg/h | Activity [3]: 14.1 pg/h | Activity [5]: 18.1 pg/µg/h

Clc1cnc2[nH]c(C3CCCCC3)c(C3=NCCN3)c2c1
Activity [2]: 28.9 pg/h | Activity [3]: 12.6 pg/h | Activity [5]: 15 pg/µg/h

CCCCNC(=O)NS(=O)(=O)c1ccc(C)cc1 [TOLBUTAMIDE]
Activity [6]: 20.7 pg/h | Activity [7]: 34.4 pg/h | Activity [2]: 35.2 pg/h | Activity [3]: 20 pg/h | Activity [8]: 19.7 pg/h

Clc1cnc2sc(Cc3ccccc3)c(C3=NCCN3)c2c1
Activity [2]: 31.9 pg/h | Activity [3]: 13.9 pg/h | Activity [5]: 18.2 pg/µg/h

Clc1cnc2scc(C3=NCCN3)c2c1
Activity [2]: 29 pg/h | Activity [3]: 12.6 pg/h | Activity [5]: 15 pg/µg/h

c1ccc(Cc2[nH]c3ncccc3c2C2=NCCN2)cc1
Activity [2]: 32.6 pg/h | Activity [3]: 14.8 pg/h | Activity [5]: 18.2 pg/µg/h

c1cnc2[nH]c(C3CCCCC3)c(C3=NCCN3)c2c1
Activity [2]: 28 pg/h | Activity [3]: 12.4 pg/h | Activity [5]: 14.3 pg/µg/h

CCc1[nH]c2ncc(Cl)cc2c1C1=NCCN1
Activity [2]: 39.9 pg/h | Activity [3]: 18.9 pg/h | Activity [5]: 26.1 pg/µg/h

Clc1cnc2[nH]c(-c3ccccc3)c(C3=NCCN3)c2c1
Activity [2]: 39.2 pg/h | Activity [3]: 18.2 pg/h | Activity [5]: 25.5 pg/µg/h

c1ccc(-c2sc3ncccc3c2C2=NCCN2)cc1
Activity [2]: 31.9 pg/h | Activity [3]: 14.7 pg/h | Activity [5]: 18 pg/µg/h

Clc1cnc2[nH]c(Cc3ccccc3)c(C3=NCCN3)c2c1
Activity [2]: 31.9 pg/h | Activity [3]: 14.4 pg/h | Activity [5]: 18.3 pg/µg/h

c1cnc2[nH]cc(C3=NCCN3)c2c1
Activity [2]: 28 pg/h | Activity [3]: 12.1 pg/h | Activity [5]: 14.1 pg/µg/h

c1cnc2sc(C3CCCCC3)c(C3=NCCN3)c2c1
Activity [2]: 28.1 pg/h | Activity [3]: 12.6 pg/h | Activity [5]: 14.7 pg/µg/h

c1ccc(Cc2sc3ncccc3c2C2=NCCN2)cc1
Activity [2]: 31.6 pg/h | Activity [3]: 14.4 pg/h | Activity [5]: 18.8 pg/µg/h

c1cnc2scc(C3=NCCN3)c2c1
Activity [2]: 28.2 pg/h | Activity [3]: 12.2 pg/h | Activity [5]: 14.2 pg/µg/h

Cc1sc2ncc(Cl)cc2c1C1=NCCN1
Activity (Mus musculus [1]): Dose-dependent effect | Activity [2]: 41.5 pg/h | Activity [3]: 19.2 pg/h | Activity (Mus musculus [4]): Active | Activity [5]: 27.5 pg/µg/h

Cc1[nH]c2ccc(Cl)cc2c1C1=NCCN1
Activity (Mus musculus [9]): Active | Activity [2]: 36.5 pg/h | Activity [3]: 16.3 pg/h | Activity (Mus musculus [10]): Active | Activity [5]: 22.4 pg/µg/h

Clc1cnc2sc(-c3ccccc3)c(C3=NCCN3)c2c1
Activity [2]: 39 pg/h | Activity [3]: 18 pg/h | Activity [5]: 25.4 pg/µg/h

Clc1cnc2sc(C3CCCCC3)c(C3=NCCN3)c2c1
Activity [2]: 28.7 pg/h | Activity [3]: 12.9 pg/h | Activity [5]: 15.1 pg/µg/h

Cc1sc2ncccc2c1C1=NCCN1
Activity [2]: 31.8 pg/h | Activity [3]: 14.5 pg/h | Activity [5]: 18.9 pg/µg/h

CCc1[nH]c2ncccc2c1C1=NCCN1
Activity [2]: 29.1 pg/h | Activity [3]: 13.3 pg/h | Activity [5]: 16.4 pg/µg/h

CCc1sc2ncc(Cl)cc2c1C1=NCCN1
Activity [2]: 39.8 pg/h | Activity [3]: 18.5 pg/h | Activity [5]: 26.5 pg/µg/h
